# From PubChem BioAssay
# Active and inactive are the calls of the source.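 The calls were made as follows, unless noted: active = inhibition at or above 50% relative to wild type and mutant plate controls; inactive = inhibition below 50%.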
# What was measured:
# [1] = inhibitors of TNFa-induced NFkB p65 translocation, primary screen, imaging, HUVEC, MLSMR starter and 10KST1 sets (AID 438;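 active = inhibition above 20% together with a positive visual image hit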;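 also: compound added about 3h40 before a 20 min TNFalpha stimulation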;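 as to inhibition: signal is the nuclear over cytoplasmic p65 intensity ratio per well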); conditions: HUVEC TNFa-induced p65 nuclear translocation; cell count: measured here: nuclei count (cytotoxicity indicator), at 2.08 µM; inhibition: at 2 µM, stronger effect = higher value, 0% TNFa-plus-vehicle, 100% no-TNFa wells
# [2] = endothelial E-selectin expression blockers – imaging, HUVEC, immunofluorescence, MLSMR starter and 10KST1 sets, primary screen (AID 487;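 active = visually confirmed hit in the image check and inhibition above 20%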;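 as to inhibition: signal is fraction of cell area covered by stained E-selectin grains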;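 as to nuclei count: 100% = median nuclei count of all wells on the same plate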); conditions: HUVEC TNFalpha-induced E-selectin immunofluorescence imaging, at 2 µM; inhibition: stronger effect = higher value; nuclei count: measured here: cell number, toxicity
# [3] = Primary imaging screen for DUSP6 inhibitors that restore phospho-Erk in transfected HeLa cells, chemical complementation (AID 609;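 active = compounds giving at least 50% inhibition in the cell-based MKP-3 phosphatase rescue imaging test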;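 as to inhibition: phospho-Erk level distribution per well compared with pooled transfected vehicle control wells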); conditions: HeLa MKP-3 transfected, phospho-Erk imaging KS statistic, at 10 µM, cells stimulated with TPA for 15 min
# [4] = target: Dual specificity protein phosphatase 6 (Homo sapiens) (UniProt Q16828); assay: as above; conditions: HeLa MKP-3 transfected, phospho-Erk imaging KS statistic; at 10 µM; stronger effect = higher value; cells stimulated with TPA for 15 min
# Dual specificity protein phosphatase 6 (Homo sapiens), sequence (Q16828 whole entry, looked up): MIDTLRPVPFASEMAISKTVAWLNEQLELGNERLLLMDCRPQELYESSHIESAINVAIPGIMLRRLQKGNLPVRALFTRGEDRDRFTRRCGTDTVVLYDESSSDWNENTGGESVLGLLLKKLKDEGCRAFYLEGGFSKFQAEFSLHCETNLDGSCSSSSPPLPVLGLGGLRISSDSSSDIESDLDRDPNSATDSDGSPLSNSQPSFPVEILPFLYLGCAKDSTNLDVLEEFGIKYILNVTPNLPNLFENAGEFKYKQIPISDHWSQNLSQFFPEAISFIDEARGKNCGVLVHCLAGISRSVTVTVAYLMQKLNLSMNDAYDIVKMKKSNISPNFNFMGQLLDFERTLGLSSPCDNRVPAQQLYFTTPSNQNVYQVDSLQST
# [5] = target: Voltage-gated potassium channel subunit beta-2 (Rattus norvegicus) (UniProt P62483); assay: inhibitors of rat Kvbeta2 reductase activity – biochemical, NADPH fluorescence, primary screen (AID 622;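 active = fluorescence slope higher than the sample average by over 3 SD, cut at about -0.22 in these data, passing the limit was not always enough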;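 also: slope of raw intensity against log time taken from 70 to 1610 s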); conditions: recombinant KvBeta, 4-cyanobenzaldehyde reduction, at 10 µM, stronger effect = higher value
# Voltage-gated potassium channel subunit beta-2 (Rattus norvegicus), sequence (P62483 whole entry, looked up): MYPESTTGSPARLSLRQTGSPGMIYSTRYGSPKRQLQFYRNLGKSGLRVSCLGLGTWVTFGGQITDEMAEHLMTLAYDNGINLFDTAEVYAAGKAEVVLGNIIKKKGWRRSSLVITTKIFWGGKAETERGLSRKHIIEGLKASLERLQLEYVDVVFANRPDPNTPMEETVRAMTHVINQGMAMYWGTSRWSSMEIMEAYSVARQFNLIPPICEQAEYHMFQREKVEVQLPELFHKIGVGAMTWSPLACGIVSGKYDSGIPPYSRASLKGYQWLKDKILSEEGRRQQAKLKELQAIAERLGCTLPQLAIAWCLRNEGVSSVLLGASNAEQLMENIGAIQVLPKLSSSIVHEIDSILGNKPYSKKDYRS
# [6] = target: Voltage-gated potassium channel subunit beta-2 (Rattus norvegicus) (UniProt P62483); assay: enhancers of rat Kvbeta2 NADPH turnover – biochemical, NADPH fluorescence, primary screen (AID 623;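 active = NADPH fluorescence slope more negative than the mean of all samples by about 3 SD, 99.7% confidence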;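 also: fluorescence intensity change per second fitted from 20 to 320 s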); conditions: Recombinant KvBeta, NADPH fluorescence decrease slope, 10 min; at 10 µM; stronger effect = lower value
# [7] = target: Alpha-2C adrenergic receptor (Homo sapiens) (UniProt P18825); assay: compounds altering alpha2C-coupled GIRK flux – cell-based, HEK293 alpha2C/GIRK1/2, thallium flux, primary screen (AID 624;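 active = fluorescence slope after compound addition differing from the mean of all screened samples at 99.7% confidence, in either direction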;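 also: slope of fluorescence ratio to pre-addition baseline per second over 15 to 24 s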); conditions: thallium flux BTC fluorescence, at 10 µM, actives lie on both sides
# Alpha-2C adrenergic receptor (Homo sapiens), sequence (P18825 whole entry, looked up): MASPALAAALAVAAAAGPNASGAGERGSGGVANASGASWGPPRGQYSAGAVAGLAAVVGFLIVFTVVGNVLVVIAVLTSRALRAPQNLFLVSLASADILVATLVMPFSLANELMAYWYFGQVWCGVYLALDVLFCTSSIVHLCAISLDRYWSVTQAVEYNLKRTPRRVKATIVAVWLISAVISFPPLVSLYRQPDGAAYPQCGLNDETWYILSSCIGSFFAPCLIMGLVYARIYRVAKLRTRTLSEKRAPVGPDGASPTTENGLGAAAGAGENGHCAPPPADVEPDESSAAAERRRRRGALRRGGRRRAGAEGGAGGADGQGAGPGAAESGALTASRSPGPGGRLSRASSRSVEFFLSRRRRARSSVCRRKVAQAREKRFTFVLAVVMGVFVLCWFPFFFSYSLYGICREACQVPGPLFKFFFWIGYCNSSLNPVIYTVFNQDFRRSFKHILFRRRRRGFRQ
# [8] = inhibitors of larval lipid processing in zebrafish, primary screen, whole organism, PED6 fluorescence, gall bladder and intestine (AID 686;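 active = a full or partial loss of lipid-probe fluorescence in the fish gall bladder, intestine or both, judged by eye; inactive = no fluorescence loss, or compound toxic to the fish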;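 also: larvae 5 to 7 days old with five fish per well; signal comes from phospholipase A2 cleavage of quenched PED6 carried via bile; overnight exposure to compound and PED6 before scoring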); conditions: Zebrafish larvae PED6 lipid processing, fluorescence scoring; screened at 20 µM (by protocol)
# Method in brief: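 Also added: quenched phospholipase substrate PED6, 100 nM final, ingested by larvae; System: zebrafish larvae, 5-7 d; Quantity: 5 larvae per well; Compound: 20 µM single dose; Schedule: overnight compound and PED6 incubation; Read-out: visual per-well fluorescence inhibition score; Measured by: By-eye fluorescence microscopy; Medium: E3.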
# [9] = loss of swimming-algae plug formation – whole organism, Chlamydomonas reinhardtii, WT vs cilia-less mutant, absorbance, 96-well, primary screen (AID 463189); conditions: Chlamydomonas reinhardtii gravitaxis, OD600 absorbance, 2 days; at 10 µM; stronger effect = higher value;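 also: 0% = wild type cc124 cells in DMSO and 100% = ciliumless bld1 mutant cells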
# [10] = measured here: cell density z-score
# [11] = measured here: nuclear c-Myc green intensity z-score
# [12] = measured here: nuclear pErk red intensity z-score, stronger effect = higher value
Compound,cell count [1],inhibition [1],inhibition [2],nuclei count [2],"z-score [3, 10]","z-score [3, 11]","z-score [3, 12]",inhibition [4],fluorescence slope [5],NADPH fluorescence slope [6],slope [7],outcome [8],inhibition [9]
COc1ccc(/C=N/n2cncn2)cc1CSc1ccccn1,302,-17.2% (inactive),-137% (inactive),114%,-0.741,0.803,-0.342,-2.29% (inactive),-0.32 (inactive),9e-06 (inactive),0.00478 (inactive),inactive,27% (inactive)
CCOC(=O)C1=C(C(C)=O)C(c2cccnc2)C(C#N)=C(N)O1 (configuration not stated),548,-5.1% (inactive),-109% (inactive),228%,0.844,-1.11,-0.0919,6.04% (inactive),-0.369 (inactive),-1e-05 (inactive),0.00521 (inactive),inactive,12.1% (inactive)
CC(=O)c1c(C)c2c(n1CCN(C)C)CCCC2,518,-10% (inactive),17.6% (inactive),93.6%,-0.53,2.44,1.25,-11.5% (inactive),-0.521 (inactive),-1.7e-05 (inactive),0.0146 (active),inactive,-13.1% (inactive)
OCCCc1nc2ccccc2n1CCc1ccccc1,390,-15.7% (inactive),-395% (inactive),203%,1.19,-1.69,-0.407,20.8% (inactive),-0.421 (inactive),-4.3e-05 (inactive),0.00481 (inactive),inactive,15.3% (inactive)
COC(=O)C(NC(C)=O)(Nc1ccccc1)C(=O)OC,566,-19.3% (inactive),-259% (inactive),191%,1.28,-1.78,-0.855,18.2% (inactive),-0.532 (inactive),-6.4e-05 (inactive),0.00504 (inactive),inactive,2.12% (inactive)
O=C(CN1C(=O)c2ccccc2C1=O)NCc1ccncc1,357,-6.8% (inactive),-60.9% (inactive),167%,0.341,-1.51,1.76,-10.6% (inactive),-0.432 (inactive),-0.000133 (inactive),0.00529 (inactive),inactive,31% (inactive)
CCN(CC)C(=O)CN(C#N)c1nc(NC(C)C)nc(NC(C)C)n1,594,5.2% (inactive),-48.7% (inactive),173%,0.0403,2.22,-0.0328,5.65% (inactive),-0.213 (inactive),8.9e-06 (inactive),0.00592 (inactive),inactive,31.8% (inactive)
Fc1ccccc1/C=N/n1cnnc1,540,-6.3% (inactive),-60.4% (inactive),172%,0.728,-0.356,0.425,4.25% (inactive),-0.297 (inactive),-6.2e-06 (inactive),0.00552 (inactive),inactive,5.22% (inactive)
N#Cc1c(NC(=O)CCC(=O)O)sc2c1CCCC2,715,-11.6% (inactive),-10.3% (inactive),186%,-1.16,1.41,-1.22,-7.28% (inactive),-0.388 (inactive),-5e-05 (inactive),0.00575 (inactive),inactive,-7.91% (inactive)
CC(C)(C)NCC(=O)c1c[nH]c2ccccc12,535,-1.7% (inactive),-49.5% (inactive),146%,-0.736,1.42,-0.666,-1.75% (inactive),-0.35 (inactive),5.2e-06 (inactive),0.00435 (inactive),inactive,-1.18% (inactive)
Cn1c(OCc2cccnc2)nc2c1c(=O)n(Cc1ccc(Cl)cc1)c(=O)n2C,653,-7.1% (inactive),6.1% (inactive),156%,-0.404,0.0478,1.27,2.46% (inactive),-0.505 (inactive),-9.6e-05 (inactive),0.00416 (inactive),inactive,66.4% (active)
COCCCNc1nc2c(c(=O)n(C)c(=O)n2C)n1Cc1cccc(OC)c1,434,-9.7% (inactive),-93.1% (inactive),190%,2.25,-1.46,-1.41,4.37% (inactive),-0.325 (inactive),1.1e-05 (inactive),0.00428 (inactive),inactive,-3.39% (inactive)
COc1cc(C2C(C#N)=C(N)Oc3cc(C)n(CCN4CCOCC4)c(=O)c32)cc(OC)c1OC (configuration not stated),388,4% (inactive),-116% (inactive),142%,-0.238,-0.479,-0.461,-4.7% (inactive),-0.468 (inactive),-4.4e-05 (inactive),0.0078 (inactive),inactive,-6.44% (inactive)
COCc1cc(=O)[nH]c(Nc2nc3ccc(C)cc3o2)n1,568,-19% (inactive),-52.2% (inactive),156%,0.289,0.499,-0.0408,-3.97% (inactive),-0.463 (inactive),-4.8e-05 (inactive),0.00626 (inactive),inactive,2.95% (inactive)
